pIC50, pKd: −log10 of the molar value. The source made the active and inactive calls. The calls are words filed in the database; no cut-off is given here.
Assays:
HCT-116 [1] = assay: Inhibition of cell proliferation in human HCT-116 cells at 4 uM measured after 7 days by colony formation assay relative to control; assay type: functional; conditions: HCT-116, 168 h, time 7 day
Procedure, shortened: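 Colony formation: HCT116 cells treated for 7 days at 0, 1, 2 or 4 uM, colonies counted and quantified; mean ± SD.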

[2] = Toxicity in BALB/c nude mouse assessed as effect on heart at 5 mg/kg, iv measured after 16 hrs post injection by H and E staining based analysis; assay type: organism-based; conditions: in vivo
HFF-1 = assay: Downregulation of ND1 gene expression in human HFF-1 cells at 0 to 4 uM measured after 48 hrs by q-PCR analysis; assay type: functional, cell-based; conditions: dose 0-4 µM
DNA [3] = assay: Binding affinity to HP19 DNA (non-G4 DNA) (unknown origin) assessed as dissociation constant measured upto 150 secs by isothermal titration calorimetry assay; assay type: nucleic-acid assay
[4] = Toxicity in BALB/c nude mouse assessed as effect on kidney at 5 mg/kg, iv measured after 16 hrs post injection by H and E staining based analysis; assay type: organism-based; conditions: in vivo
HCT-116 [5] = assay: Induction of mitochondrial dysfunction in human HCT-116 cells assessed as decrease in ATP production at upto 4 uM incubated for 3 hrs by Seahorse XFe24 analyzer; assay type: functional, cell-based
Procedure, shortened: (§1)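 Seahorse Mito-stress and glycolysis stress tests on HCT116 cells treated with ligand for 3 h. Oxygen consumption rate and extracellular acidification rate recorded.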

HCT-116 [6] = assay: Downregulation of ATP8 protein level in human HCT-116 cells at upto 4 uM incubated for 48 hrs by Western blot analysis; assay type: functional, cell-based
HCT-116 [7] = assay: Inhibition of glycolysis in human HCT-116 cells assessed as reduction in glucose consumption at upto 4 uM measured after 3 hrs by Seahorse XFe24 analyzer; assay type: functional, cell-based
LoVo = assay: Antiproliferative activity against human LoVo cells measured after 48 hrs by MTT assay; assay type: functional, cell-based
Procedure, shortened: (§2)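 Cells exposed to the ligands for 48 h. Viability was read by MTT, and the IC50 was derived from the response.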

[8] = Drug localization in mitochondria of living human HCT-116 cells assessed as colocalization at 4 uM incubated for 1 hr by Mito-tracker deep red staining based analysis; assay type: ADME; conditions: hct-116, 1 h
Quadruplex DNA [9] = assay: Binding affinity to mito 78 G4 DNA (unknown origin) assessed as dissociation constant measured upto 150 secs by isothermal titration calorimetry assay; assay type: nucleic-acid assay
HCT-116 [10] = assay: Antitumor activity against human HCT-116 cells assessed as increase in beta-galactosidase activity at upto 4 uM measured after 72 hrs relative to control; assay type: functional; conditions: up to 4 µM
Procedure, shortened: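 HCT116 cells were treated for 72 h across 0–4 uM. β-Galactosidase activity was then measured against untreated control. Data are given as mean ± SEM, with significance by t test.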

[11] = Drug localization in lysosome of living human HCT-116 cells assessed as colocalization at 4 uM incubated for 1 hr by lyso-tracker blue staining based analysis; assay type: ADME, subcellular; conditions: hct-116, 1 h
HCT-116 [12] = assay: Downregulation of Ki67 expression level in human HCT-116 cells at upto 4 uM measured after 72 hrs by immunofluorescence analysis; assay type: functional, cell-based
Procedure, shortened: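 HCT116 cells treated with ligand at 0-4 uM for 72 h. Lamin B1 and Ki67 imaged by immunofluorescence (excitation 635 nm), or lamin B1 probed on Western blot with β-actin as loading control.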

HCT-116 [13] = assay: Induction of mitochondrial dysfunction in human HCT-116 cells assessed as decrease in oxygen consumption rate at upto 4 uM incubated for 3 hrs by Seahorse XFe24 analyzer; assay type: functional, cell-based; procedure, shortened: as §1
Quadruplex DNA [14] = assay: Binding affinity to Mito 0.5-15 G4 DNA (unknown origin) assessed as change in melting temperature at 5 uM by circular dichroism spectroscopic analysis; assay type: nucleic-acid assay
HCT-116 [15] = assay: Downregulation of ATP8 mRNA level in human HCT-116 cells at 0 to 4 uM measured after 48 hrs by qRT-PCR analysis; assay type: functional, cell-based; conditions: dose 0-4 µM
[16] = Drug localization in human HCT-116 cells transfected with Cy5-SS19 non G4 DNA at 4 uM incubated for 1 hr by hoechst33342 staining based analysis; assay type: ADME, cell-based; conditions: hct-116, 1 h
Procedure, shortened: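 HCT116 cells transfected with Cy5-labelled DNA (excitation 635 nm) for 24 h. Ligand 4 uM added for 1 h, then Hoechst33342 1 uM for 30 min. Colocalization of ligand with Cy5 quantified by Pearson r from confocal images.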

HCT-116 [17] = assay: Downregulation of COX2 mRNA level in human HCT-116 cells at 0 to 4 uM measured after 48 hrs by qRT-PCR analysis; assay type: functional, cell-based; conditions: dose 0-4 µM
HCT-116 [18] = assay: Downregulation of ND6 protein level in human HCT-116 cells at upto 4 uM incubated for 48 hrs by Western blot analysis; assay type: functional, cell-based
HCT-116 [19] = assay: Induction of DNA damage in human HCT-116 assessed as increase in gammaH2AX level at upto 4 uM incubated for 72 hrs in presence of MitoTEMPOL by Western blot analysis; assay type: functional, cell-based
[20] = Toxicity in BALB/c nude mouse assessed as change in neutrophil count at 5 mg/kg, iv administered every two days for 16 days; assay type: organism-based; conditions: in vivo, 384 h, time 16 day
Procedure, shortened: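 HCT116 xenograft-bearing male Balb/c nude mice (6/group) dosed iv at 5 mg/kg every two days or with PBS. Whole blood collected at sacrifice on day 16 for hematology parameters.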

[21] = Drug localization in human HCT-116 cells by measuring red foci at 4 uM incubated for 1 hr in presence of DNA I by hoechst33342 staining based analysis; assay type: ADME, cell-based; conditions: hct-116, 1 h
Procedure, shortened: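 Live HCT116 cells loaded with ligand 4 uM for 1 h and Hoechst33342 1 uM for 30 min, then fixed. Fixed cells digested with 200 units DNase I or RNase A for 3 h. Red foci imaged by confocal microscopy in 100 cells. Mean ± SEM, t test.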

DNA [22] = assay: Binding affinity to SS19 DNA (non-G4 DNA) (unknown origin) assessed as increase in CD signal at 5 uM by circular dichroism spectroscopic analysis; assay type: nucleic-acid assay
DNA [23] = assay: Binding affinity to SS19 DNA (non-G4 DNA) (unknown origin) assessed as change in melting temperature at 5 uM by circular dichroism spectroscopic analysis; assay type: nucleic-acid assay
[24] = Drug localization in human HCT-116 cells transfected with Cy5-mito 78 G4 DNA at 4 uM incubated for 1 hr by hoechst33342 staining based analysis; assay type: ADME, cell-based; conditions: hct-116, 1 h
Procedure, shortened: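 HCT116 cells transfected with Cy5-coupled mtDNA for 24 h, then given ligand 4 uM for 1 h and Hoechst33342 1 uM for 30 min. Single-plane confocal imaging of living cells, ligand excited at 488 nm, Cy5 at 635 nm. Colocalization expressed as r.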

Quadruplex DNA [25] = assay: Binding affinity to Mito 55 G4 DNA (unknown origin) assessed as change in melting temperature at 5 uM by circular dichroism spectroscopic analysis; assay type: nucleic-acid assay
PANC-1 = assay: Antiproliferative activity against human PANC-1 cells measured after 48 hrs by MTT assay; assay type: functional, cell-based; conditions: PANC-1, 48 h; procedure, shortened: as §2

- pKd (DNA [3]): < 5.33
- pIC50 (LoVo): 4.87
- Drug uptake [8]: Active
- pKd (Quadruplex DNA [9]): 7.22
- Drug uptake [11]: Not Active
- ΔTm (Quadruplex DNA [14]): 3.6 °C
- Drug uptake [16]: Not Active
- Drug uptake [21]: Not Active
- Activity (DNA [22]): inactive
- ΔTm (DNA [23]): 0.5 °C
- Drug uptake [24]: Active
- ΔTm (Quadruplex DNA [25]): 3.6 °C
- pIC50 (PANC-1): 4.61
Compound: C(=C\c1ccc2ccccc2[n+]1CCCCCCCC[n+]1c(/C=C/c2ccc(N3CCCCC3)cc2)ccc2ccccc21)/c1ccc(N2CCCCC2)cc1.[I-].[I-]
- inhibition at 4 µM (HCT-116 [1]): 100%
- Activity [2]: Non-Toxic
- Activity (HFF-1): inactive
- Activity [4]: Non-Toxic
- Activity (HCT-116 [5]): Active
- Activity (HCT-116 [6]): Active
- inhibition (HCT-116 [7]): Active
- Activity (HCT-116 [10]): 17.63%
- Activity (HCT-116 [12]): Active
- Activity (HCT-116 [13]): Active
- Activity (HCT-116 [15]): Active
- Activity (HCT-116 [17]): Active
- Activity (HCT-116 [18]): Active
- Activity (HCT-116 [19]): inactive
- Activity [20]: Non-Toxic

From ChEMBL document CHEMBL5506013, “Mitochondria-Selective Dicationic Small-Molecule Ligand Targeting G-Quadruplex Structures for Human Colorectal Cancer Therapy” (J Med Chem, 2024)
